The test system of assay [1] is MCF7. The assay is described as follows: Antiproliferative activity against human MCF7 cells assessed as cell survival at 4 ug/mL after 72 hrs by MTS assay relative to control. The format is functional. The settings on record: MCF7, 72 h, read-out: Survival. The method in brief:
(§1)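 Log-phase cells seeded at 5000 cells/mL/well in 24-well format. They were then exposed to test agents at a single concentration of 4.0 μg/mL for 72 h. Growth and viability were read by MTS assay.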
Background: Tetrazolium dyes change colour on reduction, which living cells bring about.

The test system of another assay is NCI-H460. Briefly: Antiproliferative activity against human NCI-H460 cells assessed as cell survival at 4 ug/mL after 72 hrs by MTS assay relative to control. The settings on record: NCI-H460, 72 h, read-out: Survival. The format is functional. The method in brief: as §1
The next assay has as its system SF-268. The assay is described as follows: Antiproliferative activity against human SF268 cells assessed as cell survival at 4 ug/mL after 72 hrs by MTS assay relative to control. The format is functional. The settings on record: SF-268, 72 h, read-out: Survival. The method in brief:
as §1

Assay [2] is described as follows: Growth inhibition of human NCI60 cells. It counts as functional.
Assay [3] has as its system MCF7. The assay is described as follows: Antiproliferative activity against human MCF7 cells after 48 hrs by ATPlite assay. The settings on record: MCF7, 48 h. It counts as functional, cell-based. In general terms: In ATP-based viability assays light output follows the ATP content of the culture.
The test system of another assay is LNCaP. Briefly: Antiproliferative activity against human LNCAP cells after 48 hrs by ATPlite assay. It counts as functional, cell-based.
A further assay has as its system PC-3. Briefly: Antiproliferative activity against human PC3 cells after 48 hrs by ATPlite assay. As to conditions: PC-3, 48 h. The format is functional, cell-based.

With `O=[N+]([O-])c1ccc(/C=C/c2ccc3cccc(O)c3n2)cc1`, the viability at 4 µg/mL with MCF7 [1] was 89%; in the assay on NCI-H460, 52%; with SF-268, 77%.
As to `COc1cc(NS(C)(=O)=O)ccc1Nc1c2ccccc2nc2ccccc12` [AMSACRINE], the concentration for 50% growth inhibition (GI50) (commonly the concentration giving 50% growth inhibition) in assay [2] is 0.44 µM.
Consider `COc1cccc2c(Nc3ccc(C(C)=O)cc3)cc(/C=C/c3ccccc3)nc12`, for which the viability at 4 µg/mL with MCF7 [1] came out at 95%; with NCI-H460, 75%; with SF-268, 114%.
`Oc1ccc(/C=C/c2ccc3cccc(O)c3n2)cc1`: the results for the viability at 4 µg/mL in the assay with MCF7 [1], in the assay on NCI-H460 and in the assay with SF-268 were 108%, 52% and 78%, respectively.
For the compound `CC(=O)c1ccc(Nc2cc(/C=C/c3ccc([N+](=O)[O-])o3)nc3ccccc23)cc1`, the IC50 – broadly, the concentration at which inhibition is half-maximal – in the assay on MCF7 [3] was 0.43 µM; in the assay with LNCaP, 4.12 µM; with PC-3, 0.45 µM. Moreover, the viability at 4 µg/mL with MCF7 [1], in the assay with NCI-H460 and in the assay with SF-268 was < 20% in each case.
As for `Oc1cccc2ccc(/C=C/c3ccc(F)cc3)nc12`, the viability at 4 µg/mL in the assay on MCF7 [1] came to 103%; in the assay on NCI-H460 it was 66%; in the assay on SF-268, 82%.
With `C/C(=N\O)c1ccc(Nc2cc(/C=C/c3ccc([N+](=O)[O-])o3)nc3ccccc23)cc1`, the half-maximal inhibitory concentration (IC50) was determined as 0.25 µM with MCF7 [3], 0.95 µM in the assay with LNCaP and 0.19 µM in the assay with PC-3. For the same compound, the viability at 4 µg/mL in the assay with MCF7 [1], with NCI-H460 and with SF-268 was < 20% throughout.
Take `COc1cccc2c1C(=O)c1c(O)c3c(c(O)c1C2=O)C[C@@](O)(C(C)=O)C[C@@H]3O[C@H]1C[C@H](N)[C@H](O)[C@H](C)O1` [DAUNORUBICIN]: halving of growth in assay [2] (GI50) required 0.044 µM.
In the case of `COc1cccc2c(Nc3ccc(/C(C)=N\O)cc3)cc(/C=C/c3ccccc3)nc12`, the viability at 4 µg/mL in the assay with MCF7 [1] is 40%; with NCI-H460, < 20%; in the assay on SF-268, 63%.
With `Oc1cccc2ccc(/C=C/c3ccco3)nc12`, the viability at 4 µg/mL worked out at 110% with MCF7 [1], 70% in the assay on NCI-H460 and 76% in the assay on SF-268.
For the compound `CO/N=C(\C)c1ccc(Nc2cc(/C=C/c3ccc([N+](=O)[O-])o3)nc3ccccc23)cc1`, the IC50 with MCF7 [3] turned out to be 0.4 µM; in the assay on LNCaP, 1.04 µM; with PC-3, 0.52 µM. Moreover, the viability at 4 µg/mL with MCF7 [1], in the assay on NCI-H460 and in the assay on SF-268 was < 20% in each case.
For `N#Cc1ccc(/C=C/c2ccc3cccc(O)c3n2)cc1`, the figures for the viability at 4 µg/mL in the assay with MCF7 [1], in the assay on NCI-H460 and with SF-268 were 107%, 66% and 90%, respectively.
As for `COc1cccc2c(Cl)cc(/C=C/c3ccccc3)nc12`, the viability at 4 µg/mL in the assay with MCF7 [1] was determined as 99%; in the assay with NCI-H460, 109%; in the assay on SF-268, 81%.
The corresponding values for `CO/N=C(/C)c1ccc(Nc2cc(/C=C/c3ccccc3)nc3c(OC)cccc23)cc1` are 97%, 87% and 97%.
The corresponding values for `Oc1cccc2ccc(/C=C/c3ccccc3)nc12` are 110%, 55% and 72%.
As for `CC(=O)c1ccc(Nc2c3ccccc3nc3occc23)cc1`, the GI50 in assay [2] was 0.025 µM.
As to `Clc1cc(/C=C/c2ccccc2)nc2ccccc12`, the viability at 4 µg/mL was found to be 120% in the assay with MCF7 [1], 109% with NCI-H460 and 118% in the assay with SF-268.
The matching figures for `Oc1cccc(/C=C/c2ccc3cccc(O)c3n2)c1O`: 95%, 53% and 52%.
The corresponding values for `CO/N=C(/C)c1ccc(Nc2cc(/C=C/c3ccccc3)nc3ccccc23)cc1` are 108%, 79% and 112%.
For `C/C(=N/O)c1ccc(Nc2cc(/C=C/c3ccccc3)nc3ccccc23)cc1`, the viability at 4 µg/mL in the assay on MCF7 [1] was 54%; in the assay on NCI-H460 it was 67%; with SF-268 it was 90%.
The matching figures for `Oc1cccc2ccc(/C=C/c3cccnc3)nc12`: 115%, 63% and 89%.
The corresponding values for `COc1cccc2c(O)cc(/C=C/c3ccccc3)nc12` are 104%, 111% and 119%.
The corresponding values for `Oc1cc(/C=C/c2ccccc2)nc2ccccc12` are 119%, 118% and 120%.
`CC(=O)c1ccc(Nc2cc(/C=C/c3ccccc3)nc3ccccc23)cc1`: the viability at 4 µg/mL is 83% in the assay on MCF7 [1], 52% with NCI-H460 and 107% with SF-268.
